According to ChEMBL document CHEMBL1145210, “Novel cyano- and N-isopropylamidino-substituted derivatives of benzo[b]thiophene-2-carboxanilides and benzo[b]thieno[2,3-c]quinolones: synthesis, photochemical synthesis, crystal structure determination, and antitumor evaluation. 2” (J Med Chem, 2005):
Each block holds one compound with its values, some of them ahead of it.

Tests used:
[1] = system: MCF7; test: In vitro Inhibition on growth of human MCF 7 breast carcinoma cell line; assay type: functional, cell-based
Outline: (§1)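 Monolayer cultures in DMEM with 10% FBS, 2 mM L-glutamine, penicillin/streptomycin, 37 °C, 5% CO2. Cells plated on day 0 at densities set by doubling time (1 × 10⁴/mL HeLa, Hep-2, MiaPaCa-2, SW 620; 2 × 10⁴/mL MCF-7; 3 × 10⁴/mL WI 38). Compound added at five 10-fold dilutions (10^-8 to 10^-4 mol/L) for 72 h. MTT read at 570 nm, converted to percentage growth versus time-zero and untreated controls. Quadruplicate points, three experiments. IC50 by linear regression.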

[2] = system: SW-620; test: In vitro Inhibition on growth of human SW 620 colon carcinoma cell line; assay type: functional, cell-based; outline: as §1
[3] = system: HeLa; test: In vitro Inhibition on growth of human HeLa cervical carcinoma cell line; assay type: functional, cell-based; outline: as §1
[4] = In vitro Inhibition on growth of human WI 38 diploid fibroblast cell line; assay type: functional, cell-based; outline: as §1
[5] = In vitro Inhibition on growth of human Hep 2 laryngeal carcinoma cell line; assay type: functional; outline: as §1
[6] = system: MIA PaCa-2; test: In vitro Inhibition on growth of human MiaPaCa-2 pancreatic carcinoma cell line; assay type: functional, cell-based; outline: as §1
[7] = system: HeLa; test: Percentage of apoptosis induced by compound in HeLa cell line after at 5 uM concentration 72 h; assay type: functional, Homo sapiens
Outline: (§2)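 Annexin-V assay after 72 h exposure to 5 or 10 µM. Cells washed with PBS, pelleted, and stained with Annexin-V-fluorescein plus propidium iodide in Hepes buffer. Scored by fluorescence microscopy: Annexin-V-positive cells counted as apoptotic, Annexin-V/PI double-positive as necrotic. Apoptotic fraction given as percentage of total cells.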

[8] = system: HeLa; test: Percentage of apoptosis induced by compound in HeLa cell line after at 10 uM concentration 72 h; assay type: functional, Homo sapiens; outline: as §2
[9] = system: SW-620; test: Percentage of apoptosis induced by compound in SW 620 cell line at 5 uM concentration after 72 h; assay type: functional, Homo sapiens; outline: as §2
[10] = system: SW-620; test: Percentage of apoptosis induced by compound in SW 620 cell line at 10 uM concentration after 72 h; assay type: functional, Homo sapiens; outline: as §2
[11] = system: MIA PaCa-2; test: Percentage of apoptosis induced by compound in MiaPaCa-2 cell line at 5 uM concentration after 72 h; assay type: functional, Homo sapiens; outline: as §2
[12] = system: MIA PaCa-2; test: Percentage of apoptosis induced by compound in MiaPaCa-2 cell line at 10 uM concentration after 72 h; assay type: functional, Homo sapiens; outline: as §2

Structure (SMILES): COc1ccc(NC(=O)c2sc3cc(C(=N)NC(C)C)ccc3c2Cl)cc1
IC50 [1]: 17.4 µM | IC50 [2]: 8.24 µM | IC50 [3]: 5.83 µM | IC50 [4]: 29.8 µM | IC50 [5]: 9.7 µM | IC50 [6]: 22.5 µM

Structure (SMILES): COC(=O)c1ccc(NC(=O)c2sc3ccccc3c2Cl)cc1
IC50 [1]: > 100 µM | IC50 [2]: > 100 µM | IC50 [3]: > 100 µM | IC50 [4]: 44.3 µM | IC50 [5]: > 100 µM | IC50 [6]: > 100 µM

Structure (SMILES): CC(C)/N=C(/N)c1ccc2c(c1)sc1c(O)nc3ccccc3c12
IC50 [1]: 21.3 µM | IC50 [2]: 3.76 µM | IC50 [3]: 49.2 µM | IC50 [4]: 37.4 µM | IC50 [5]: 20.9 µM | IC50 [6]: 18 µM

Structure (SMILES): N#Cc1ccc(NC(=O)c2sc3ccccc3c2Cl)cc1
IC50 [1]: 100 µM | IC50 [2]: > 100 µM | IC50 [3]: 0.86 µM | IC50 [4]: 8.12 µM | IC50 [5]: 6.5 µM | IC50 [6]: > 100 µM

Structure (SMILES): COc1ccc2c(c1)sc1c(O)nc3ccc(C(=N)NC(C)C)cc3c12
IC50 [1]: 38 µM | IC50 [2]: 20.6 µM | IC50 [3]: 2.34 µM | IC50 [4]: 40.6 µM | IC50 [5]: 34.7 µM | IC50 [6]: 6.73 µM

Structure (SMILES): N#Cc1ccc2c(Cl)c(C(=O)Nc3ccccc3)sc2c1
IC50 [1]: 84.9 µM | IC50 [2]: ≥ 100 µM | IC50 [3]: 0.35 µM | IC50 [4]: ≥ 100 µM | IC50 [5]: 0.69 µM | IC50 [6]: > 100 µM

Structure (SMILES): Cc1ccc(NC(=O)c2sc3cc(C#N)ccc3c2Cl)cc1
IC50 [1]: > 100 µM | IC50 [2]: > 100 µM | IC50 [3]: > 100 µM | IC50 [4]: 0.75 µM | IC50 [5]: > 100 µM | IC50 [6]: > 100 µM

The next compounds have a lower IC50 [1] than those just listed; values first:

IC50 [1]: 15.6 µM | IC50 [2]: > 100 µM | IC50 [3]: 25.6 µM | IC50 [6]: 75.9 µM
Structure (SMILES): CC(C)/N=C(/N)c1ccc(NC(=O)c2sc3cc(/C(N)=N\C(C)C)ccc3c2Cl)cc1
IC50 [4]: 86.9 µM | IC50 [5]: 67.3 µM

IC50 [1]: 6.28 µM | IC50 [2]: 13.2 µM | IC50 [3]: 8.92 µM | IC50 [6]: 7.99 µM
Structure (SMILES): CC(C)/N=C(/N)c1ccc2c(c1)sc1c(O)nc3ccc(Br)cc3c12
IC50 [4]: 3.88 µM | IC50 [5]: 9.79 µM | Apoptosis [7]: 10% | Apoptosis [8]: 15% | Apoptosis [9]: 9% | Apoptosis [10]: 13% | Apoptosis [11]: 3% | Apoptosis [12]: 11%

IC50 [1]: 5.58 µM | IC50 [2]: 22.7 µM | IC50 [3]: 6.43 µM | IC50 [6]: 6.67 µM
Structure (SMILES): Cc1ccc2nc(O)c3sc4cc(/C(N)=N\C(C)C)ccc4c3c2c1
IC50 [4]: 19.1 µM | IC50 [5]: 8.51 µM

IC50 [1]: 5.56 µM | IC50 [2]: 8.11 µM | IC50 [3]: 15.8 µM | IC50 [6]: 6.93 µM
Structure (SMILES): COC(=O)c1ccc2nc(O)c3sc4cc(C(=N)NC(C)C)ccc4c3c2c1
IC50 [4]: 5.33 µM | IC50 [5]: 97 µM | Apoptosis [7]: 13% | Apoptosis [8]: 15% | Apoptosis [9]: 6% | Apoptosis [10]: 7% | Apoptosis [11]: 6% | Apoptosis [12]: 14%

IC50 [1]: 5.4 µM | IC50 [2]: 7.57 µM | IC50 [3]: 4.3 µM | IC50 [6]: 5.98 µM
Structure (SMILES): Cc1ccc2c(c1)sc1c(O)nc3ccc(/C(N)=N\C(C)C)cc3c12
IC50 [4]: 18.7 µM | IC50 [5]: 8.59 µM | Apoptosis [7]: 6% | Apoptosis [8]: 8% | Apoptosis [9]: 15% | Apoptosis [10]: 16% | Apoptosis [11]: 3% | Apoptosis [12]: 17%

IC50 [1]: 2.54 µM | IC50 [2]: 3.93 µM | IC50 [3]: 2.15 µM | IC50 [6]: 3.51 µM
Structure (SMILES): CC(C)/N=C(/N)c1ccc(NC(=O)c2sc3cc(Br)ccc3c2Cl)cc1
IC50 [4]: 2.99 µM | IC50 [5]: 2.37 µM

IC50 [1]: 2.36 µM | IC50 [2]: 3.6 µM | IC50 [3]: 5.65 µM | IC50 [6]: 7.1 µM
Structure (SMILES): COC(=O)c1ccc(NC(=O)c2sc3cc(C(=N)NC(C)C)ccc3c2Cl)cc1
IC50 [4]: 6.9 µM | IC50 [5]: 8.16 µM

IC50 [1]: 1.97 µM | IC50 [2]: 27.8 µM | IC50 [3]: 12.9 µM | IC50 [6]: 6.99 µM
Structure (SMILES): CC(C)/N=C(/N)c1ccc(NC(=O)c2sc3ccccc3c2Cl)cc1
IC50 [4]: 36.4 µM | IC50 [5]: 15.3 µM

IC50 [1]: 1.23 µM | IC50 [2]: 3.67 µM | IC50 [3]: 2.24 µM | IC50 [6]: 3.49 µM
Structure (SMILES): COC(=O)c1ccc2c(Cl)c(C(=O)Nc3ccc(C(=N)NC(C)C)cc3)sc2c1
IC50 [4]: 2.85 µM | IC50 [5]: 5.37 µM
